Hits are enriched below; roughly 1.7% of the tested compounds scored in any of these assays.
Keap1 Nrf2 FP – disrupts human Keap1 binding to Nrf2 peptide | inhibition, % at 9.4 µM | Keap1 Kelch-Nrf2 peptide fluorescence polarization, 1536-well | 340,000 compounds, 0.15% hits; in the data active = inhibition above about 12%;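 note: human Keap1 Kelch domain with fluorescein labeled Nrf2 9mer peptide probe; higher means more block of Keap1 binding to Nrf2 peptide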
A3G deaminase – blocks human APOBEC3G single-stranded DNA deamination; 330,000 compounds, 0.28% hits; Q9HC16; AID 493012; inhibition, % at 20 µM; recombinant A3G, ssDNA deamination FAM/TAMRA fluorescence;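 active = inhibition of at least 40% at 20 µM, with no more than 30% in the related APOBEC3A deaminase screen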
Target sequence (Q9HC16 whole entry, looked up): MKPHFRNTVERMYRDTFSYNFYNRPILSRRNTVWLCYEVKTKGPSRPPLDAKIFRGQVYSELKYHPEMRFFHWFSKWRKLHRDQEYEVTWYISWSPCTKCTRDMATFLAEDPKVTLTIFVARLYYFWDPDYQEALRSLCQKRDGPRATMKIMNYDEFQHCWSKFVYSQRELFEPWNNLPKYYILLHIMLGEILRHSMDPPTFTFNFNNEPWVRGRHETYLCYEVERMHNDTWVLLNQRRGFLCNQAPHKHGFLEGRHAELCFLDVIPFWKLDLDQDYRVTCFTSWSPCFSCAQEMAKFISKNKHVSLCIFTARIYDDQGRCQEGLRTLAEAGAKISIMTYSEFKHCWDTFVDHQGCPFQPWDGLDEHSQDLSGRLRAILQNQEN
CAL PDZ FP-1 – human CAL PDZ-peptide interaction inhibition; purified CAL PDZ, TMR-peptide fluorescence polarization, 1 h; inhibition, % at 20 µM; 330,000 compounds, 0.02% hits; AID 504414;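 active = highest replicate inhibition of at least 40%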
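material = purified tagged CAL PDZ domain construct (CerCALP) | buffer or medium = sodium phosphate/NaCl buffer pH 7.4 with TCEP, IgG, Thesit | reagent = TMR-labelled reporter peptide T*-PRC34 bound in PDZ groove | incubation = 1 h room-temperature incubation prior to read | measured by = fluorescence polarization (mP) | evaluation = percent inhibition from loss of millipolarization | control set = unlabelled peptide and DMSO controls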
LANA DNA inh – blocks KSHV LANA C-terminal domain binding to DNA; 340,000 compounds, 0.078% hits; AID 504423; MBP-C-LANA/FAM-LBS DNA binding, fluorescence polarization; inhibition, % at 9 µM;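 active = highest replicate inhibition at or above 60% at 9 µM, even if other replicates fall short; inactive = all replicates below 60% inhibition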
CAL PDZ FP-2 – CAL PDZ (human) peptide binding inhibition. purified CAL PDZ, TMR-peptide fluorescence polarization, 1 h. inhibition, % at 24.9 µM. 300,000 compounds, 0.92% hits;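 active = mean inhibition of at least 30% with at least half of replicates also reaching 30%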
APOBEC3A inh – blocks human APOBEC3A ssDNA deamination | P31941 | recombinant A3A, FAM/TAMRA ssDNA deamination fluorescence | inhibition, % at 20 µM | 330,000 compounds, 0.41% hits | AID 493011;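 active = at least 40% inhibition at 20 µM here, with at most 30% in a related deaminase screen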
Target sequence (P31941 whole entry, looked up): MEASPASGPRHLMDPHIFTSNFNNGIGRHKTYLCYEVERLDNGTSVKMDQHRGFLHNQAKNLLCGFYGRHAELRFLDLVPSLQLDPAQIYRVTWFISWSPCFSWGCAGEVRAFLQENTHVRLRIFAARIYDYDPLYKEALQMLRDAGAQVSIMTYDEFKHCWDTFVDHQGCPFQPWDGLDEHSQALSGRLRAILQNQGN
A3A conf – APOBEC3A (human) deaminase inhibition, confirmed; 1,400 compounds, 63% hits; inhibition, % at 20 µM; shares compounds with APOBEC3A inh; recombinant A3A, ssDNA deaminase UDG fluorescence assay;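 active = inhibition reaching a set limit, 80% of the first screen's cutoff, at 20 µM in any replicate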
UDG A3A counter – counter-screen for APOBEC3A inhibitors: UDG. shares compounds with APOBEC3A inh. inhibition, % at 20 µM. 1,000 tested, under 10 active. UDG counterscreen, FAM/TAMRA uracil oligo fluorescence; call rule not given here
Large screens that a line does not name were inactive (follow-up assays come after a bar, where shown); ! = a repeat was not active.

O=[N+]([O-])c1[nH]cnc1Br	none (no result: A3G deaminase, APOBEC3A inh)
CC(=O)N1CCCSC1=Nc1ccccc1	CAL PDZ FP-2 57.9
CCC1([N+](=O)[O-])COP(N)(=O)OC1 (stereo not given)	none (no result: A3G deaminase, APOBEC3A inh)
CC(C)Oc1cccc(C(=O)C2CCCN(Cc3ccon3)C2)c1 (stereo not given)	CAL PDZ FP-2 65.1
CSc1ncc(CN2CCCC(C(=O)c3cccc(Cl)c3)C2)cn1 (stereo not given)	CAL PDZ FP-2 47.9
CN(C)C1=NC(N(C)C)=NP(N(C)C)(N(C)C)=N1	CAL PDZ FP-2 35.1
CN(C)[C@@H]1C(=O)C(C(N)=O)=C(O)[C@@]2(O)C(=O)C3=C(O)c4c(O)cccc4[C@@](C)(O)C3[C@H](O)C12 (stereo not given in full)	LANA DNA inh 72.3!
O=C(Nc1ccc(Cl)cc1)OC1CN2CCC1CC2 (stereo not given)	CAL PDZ FP-2 47.6
COc1cccc(CN2CCNCC2)c1OC	CAL PDZ FP-2 89.8
O=C1NC(=S)SC1=Cc1ccc(N(CCCl)CCCl)cc1	none (no result: A3G deaminase, APOBEC3A inh)
Cc1ccc2c(c1)C1C[N+](C)(CC(=O)c3ccc(Cl)cc3Cl)CCC1N2C(=O)c1ccc(F)cc1 (stereo not given)	APOBEC3A inh 78.7 (no result: CAL PDZ FP-2) | A3A conf 79.2 | UDG A3A counter inactive
Nc1ccc2ccc3cccc[n+]3c2c1	Keap1 Nrf2 FP 138.0, LANA DNA inh 152.5
CC(=O)O[C@H]1CCC2C3CC[C@H]4[C@@H](O)[C@H](O)CC[C@]4(C)C3CC[C@@]21C (stereo not given in full)	none (no result: A3G deaminase, APOBEC3A inh)
CNC(=S)N1CCn2cccc2C1c1cccnc1 (stereo not given)	CAL PDZ FP-2 77.7
CCCC[N+]12CCC(CC1)C(C(=O)c1cccs1)C2 (stereo not given)	APOBEC3A inh 67.3 | A3A conf 77.6 | UDG A3A counter inactive
S=P(NCCNP(=S)(N1CC1)N1CC1)(N1CC1)N1CC1	none (no result: A3G deaminase, APOBEC3A inh)
CC(=O)N1Cc2cnnn2-c2ccccc2C1C#N (stereo not given)	none (no result: A3G deaminase, APOBEC3A inh)
Cc1ccc(-n2c(O)c(C=NCCCn3ccnc3)c(=O)[nH]c2=O)cc1	CAL PDZ FP-2 72.9
COc1ccc(-c2ccc3n2Cc2cnnn2-c2ccccc2-3)cc1	none (no result: A3G deaminase, APOBEC3A inh)
Nc1cc(N2CCNCC2)c([N+](=O)[O-])cc1Cl	none
CN(C(=O)Oc1cccc2ccccc12)C1C=CCC1 (stereo not given)	none (no result: A3G deaminase, APOBEC3A inh)
COc1ccc(-n2c(O)c(C=NCCCn3ccnc3)c(=O)[nH]c2=O)cc1	none
Clc1ccc(C(Cl)(Cl)Cl)c(Cl)c1	CAL PDZ FP-2 70.5
S=P(NCCSCc1ccccc1)(N1CC1)N1CC1	none (no result: A3G deaminase, APOBEC3A inh)
CCn1c(=O)n(CC(=O)N2CCC3(CC2)OCCO3)c(=O)c2ccccc21	CAL PDZ FP-2 51.9
CC(C)(O)C1C2OC(=O)C1C1(O)CC3OC34C(=O)OC2C14C (stereo not given)	none (no result: A3G deaminase, APOBEC3A inh)
CCN(CC)C(=O)c1ccc(NC(=O)CCCSc2ccccc2)cc1	CAL PDZ FP-2 80.2
COc1cccc2c1C(=O)c1c(O)c3c(c(O)c1C2=O)CC(O)(C(C)=NO)CC3OC1CC(N)C(O)C(C)O1 (stereo not given)	LANA DNA inh 114.1 (no result: A3G deaminase, APOBEC3A inh)
CCOc1ccccc1N=C1SCCCN1C	APOBEC3A inh 46.6 (no result: CAL PDZ FP-2) | A3A conf 73.1 | UDG A3A counter inactive
Cc1ccc2c(c1)C1CN(C)CCC1N2C(=O)c1cccs1 (stereo not given)	none
COC(=O)C1=C(C(=O)OC)C2OC1c1cc3ccccc3cc12	none (no result: A3G deaminase, APOBEC3A inh)
CC1=C(O)C(=O)C=C2C1=CC=C1C2(C)CCC2(C)C3CC(C)(C(=O)O)CCC3(C)CCC12C (stereo not given)	none (no result: A3G deaminase, APOBEC3A inh)
O=C1CCN(C(=O)CNC(=O)Cc2ccccc2)CC1	none
CCC1(CC)C(=O)NC(=O)N(CCc2ccccn2)C1=O	none (no result: A3G deaminase, APOBEC3A inh)
Cn1c[n+](C)cc1C(O)c1ccccc1 (stereo not given)	APOBEC3A inh 60.3 | A3A conf 50.7 | UDG A3A counter inactive
Cc1c(C)c2ccc(OCC(=O)N3CCC(C(=O)O)(c4ccccc4)CC3)cc2oc1=O	CAL PDZ FP-2 40.8
Nc1ccc(-c2ccc(N)cc2)cc1	none (no result: A3G deaminase, APOBEC3A inh)
FC(F)(F)c1ccccc1CCN1CCNCC1	CAL PDZ FP-2 32.9
CC(C)(C)C(=O)O[C@H]1CC[C@@]2(C)C(=CC(=O)C3C2CC[C@]2(C)C(=O)CCC32)C1 (stereo not given in full)	CAL PDZ FP-2 84.9
COc1ccc(CN2CCN(Cc3ccccc3OC)CC2)cc1	none
CN(C)C1C(=O)C(C(N)=O)=C(O)C2(O)C(=O)C3=C(O)c4c(O)cccc4C(C)(O)C3CC12 (stereo not given)	none (no result: A3G deaminase, APOBEC3A inh)
CCc1nc2ccc(N3CCN(C)CC3)cc2nc1CC	CAL PDZ FP-2 48.8
CCOC(=O)CC(SP1(=S)OCC2(CC=CCC2)CO1)C(=O)OCC (stereo not given)	none (no result: A3G deaminase, APOBEC3A inh)
C[N+]12CCC(CC1)C(C(O)(c1cccc(Cl)c1)c1cccc(Cl)c1)C2 (stereo not given)	APOBEC3A inh 86.5 (no result: CAL PDZ FP-2) | A3A conf 75.3 | UDG A3A counter inactive
CCCCNC(=S)N1CCn2cccc2C1c1cccnc1 (stereo not given)	none
C#C[C@]1(O)CCC2C3C(=O)C=C4C(Cl)=CCC[C@]4(C)C3CC[C@@]21C (stereo not given in full)	none (no result: A3G deaminase, APOBEC3A inh)
Cc1ccc(C(O)(c2ccc(C)c(C)c2)C2CN3CCC2CC3)cc1C (stereo not given)	none
CC[N+]12CCC(CC1)C(C(O)(c1ccccc1)c1ccccc1)C2 (stereo not given)	none
CC(C)(C)C(=O)c1cn(CC(=O)NCc2ccco2)c2ccccc12	APOBEC3A inh 59.0 (no result: CAL PDZ FP-2) | A3A conf 45.5 | UDG A3A counter inactive
N#CC1c2ccccc2-n2nncc2CN1Cc1cc(Cl)cc(Cl)c1 (stereo not given)	none (no result: A3G deaminase, APOBEC3A inh)
CC(NC(=O)Cc1cccc2ccccc12)C(=O)N1CCC(=O)CC1 (stereo not given)	CAL PDZ FP-2 46.9
COc1ccc(CN2CCCC(C(=O)c3cccc(Cl)c3)C2)cc1 (stereo not given)	none
O=C(c1cccc(Cl)c1)C1CCCN(Cc2ccon2)C1 (stereo not given)	none
CC(C)[N+]12CCC(CC1)C(C(O)(c1ccccc1)c1ccccc1)C2 (stereo not given)	none (no result: A3G deaminase, CAL PDZ FP-2, APOBEC3A inh) | A3A conf 63.1
CCn1c(=O)n(CC)c2cc([N+](=O)[O-])c(N3CCNCC3)cc21	CAL PDZ FP-2 69.1

Source: PubChem
